Biological target: T1, Prostaglandin G/H synthase 1 (Ovis aries, UniProt P05979)
T1 sequence (P05979 whole entry): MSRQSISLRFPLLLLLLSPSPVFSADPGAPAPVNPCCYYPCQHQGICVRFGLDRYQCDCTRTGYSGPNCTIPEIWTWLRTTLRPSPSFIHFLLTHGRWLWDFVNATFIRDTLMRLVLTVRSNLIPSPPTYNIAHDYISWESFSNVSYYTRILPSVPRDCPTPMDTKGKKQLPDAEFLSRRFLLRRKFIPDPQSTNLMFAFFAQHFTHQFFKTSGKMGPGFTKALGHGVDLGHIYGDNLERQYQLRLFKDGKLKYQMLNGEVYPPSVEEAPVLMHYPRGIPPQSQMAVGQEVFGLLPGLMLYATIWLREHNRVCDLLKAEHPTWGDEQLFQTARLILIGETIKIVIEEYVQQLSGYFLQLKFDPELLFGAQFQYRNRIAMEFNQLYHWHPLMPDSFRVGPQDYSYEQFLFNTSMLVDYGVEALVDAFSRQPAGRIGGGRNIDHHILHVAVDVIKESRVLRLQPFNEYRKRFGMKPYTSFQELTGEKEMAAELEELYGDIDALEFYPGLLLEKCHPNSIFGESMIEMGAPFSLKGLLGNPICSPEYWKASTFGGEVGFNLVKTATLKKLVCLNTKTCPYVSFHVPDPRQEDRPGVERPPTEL
Experiment: Reversible competitive inhibition of prostaglandin G/H synthase 1
How it was run: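 Ovine seminal vesicle COX-1, purified to >95% (Coomassie SDS-PAGE) and hematin-reconstituted. Coupled cyclooxygenase-peroxidase assay at 22 °C in 0.1 M Tris–HCl pH 8.0, read as TMPD oxidation after arachidonic acid start. Initial rates were taken because the enzyme auto-inactivates. Hydrogen-peroxide-initiated controls checked for peroxidase inhibition.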

SMILES	IC50 [µM]
COC(=O)C(C)c1ccc(-c2ccccc2)cc1 (stereo not given)	28.5
CC(C(=O)N(C)C)c1ccc(-c2ccccc2)c(F)c1 (stereo not given)	215
CC(C(N)=O)c1ccc(-c2ccccc2)cc1 (stereo not given)	64.5
COC(=O)C(C)c1ccc(-c2ccccc2)c(F)c1 (stereo not given)	210
CC(C)Cc1ccc(C(C)C(=O)O)cc1[N+](=O)[O-] (stereo not given)	59

Stronger by IC50, values ahead:

IC50 [µM]	SMILES
24	CNC(=O)C(C)c1ccc(-c2ccccc2)c(F)c1 (stereo not given)
19.5	CNC(=O)C(C)c1ccc(-c2ccccc2)cc1 (stereo not given)
8.3	CC(C(N)=O)c1ccc(-c2ccccc2)c(F)c1 (stereo not given)
4.8	CC(C(=O)N(C)C)c1ccc(-c2ccccc2)cc1 (stereo not given)
0.11	CC(C)Cc1ccc(C(C)C(=O)O)cc1Br (stereo not given)
